The text below walks through data of ChEMBL document CHEMBL4049387, “Combination of l-Carnitine with Lipophilic Linkage-Donating Gemcitabine Derivatives as Intestinal Novel Organic Cation Transporter 2-Targeting Oral Prodrugs” (J Med Chem, 2017).

The nature of data set [1]: Half life in pH 1.2 phosphate buffer at 5 uM by HPLC method. The class given is physicochemical. A digest of the protocol: (§1)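 Compound dissolved at 5 µM in phosphate buffer (pH 1.2, 6.8 or 7.4), held at 37 °C for 24 h. Aliquots taken at intervals and analysed by HPLC. t1/2 = 0.693/k from linear regression of pseudo-first-order kinetics.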
Data set [2] is described as follows: Stability of the compound in pH 6.8 phosphate buffer at 5 uM by HPLC method. The class given is physicochemical. The conditions noted are these: pH 6.8, 5 µM. A digest of the protocol: as §1
For data set [3], the target named is T1, Organic cation/carnitine transporter 2 (Homo sapiens, UniProt O76082).
T1 sequence (O76082 whole entry): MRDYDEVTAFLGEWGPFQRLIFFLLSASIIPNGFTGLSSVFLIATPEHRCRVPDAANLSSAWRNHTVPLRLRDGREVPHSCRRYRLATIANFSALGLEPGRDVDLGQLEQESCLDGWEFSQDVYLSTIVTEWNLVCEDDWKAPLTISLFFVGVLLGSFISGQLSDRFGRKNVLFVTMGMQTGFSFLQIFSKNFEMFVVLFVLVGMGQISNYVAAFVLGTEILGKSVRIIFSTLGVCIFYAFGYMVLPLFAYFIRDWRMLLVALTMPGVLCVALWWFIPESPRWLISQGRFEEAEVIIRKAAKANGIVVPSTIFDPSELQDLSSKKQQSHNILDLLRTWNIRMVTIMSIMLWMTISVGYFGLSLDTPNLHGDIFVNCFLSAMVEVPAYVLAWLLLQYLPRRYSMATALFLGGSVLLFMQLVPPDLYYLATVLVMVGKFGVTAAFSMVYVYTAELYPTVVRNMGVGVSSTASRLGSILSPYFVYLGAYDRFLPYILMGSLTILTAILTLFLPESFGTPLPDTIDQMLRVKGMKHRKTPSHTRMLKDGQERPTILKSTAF
Description: Ratio of drug transport assessed as OCTN2 transporter mediated drug uptake in human Caco2 cells at 1 to 800 uM in presence of Na+ to drug transport assessed as OCTN2 transporter mediated drug uptake in human Caco2 cells at 1 to 800 uM in presence of N-methyl-D-glucamine. The conditions noted are these: caco-2, 800 µM. It counts as ADME, cell-based.

For a further data set, the system named is OCTN2. The data set is described as follows: Ratio of drug transport in OCTN2 (unknown origin) expressing HEK293 cells assessed as transporter-mediated drug uptake at 25 uM to drug uptake in HEK293 cells at 25 uM. The class given is ADME, cell-based. The conditions noted are these: human, HEK293 cells expressing OCTN2, against HEK293 cells. Put shortly:
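OCTN2-transfected HEK293 cells and mock HEK293 cells incubated with 25 µM compound at 37 °C for 15 min, then cellular uptake measured; n = 2.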

Data set [4] has as its system Mus musculus. Description: Toxicity in Kunming mouse assessed as […] degeneration in cardiac muscle at 102 mg/kg, po administered once daily for 14 days by hematoxylin/eosin staining based optical microscopic analysis. It counts as organism-based. The conditions noted are these: in vivo, 336 h. A digest of the protocol:
(§2)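 Kunming mice, four per group, dosed orally once daily for 14 days with 102 mg/kg or saline control; body weight recorded every other day. Heart, liver, spleen, lung and kidney fixed in 10% buffered formalin, paraffin-embedded, sectioned, stained with hematoxylin and eosin, and examined by optical microscopy.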

Data set [5] deals with Mus musculus. The data set is described as follows: Toxicity in Kunming mouse assessed as […] degeneration in kidney at 102 mg/kg, po administered once daily for 14 days by hematoxylin/eosin staining based optical microscopic analysis. It counts as organism-based. The conditions noted are these: in vivo, 336 h. A digest of the protocol:
as §2

Data set [6] deals with Mus musculus. The data set is described as follows: Toxicity in Kunming mouse assessed as inflammatory infiltrates in hepatocytes at 102 mg/kg, po administered once daily for 14 days by hematoxylin/eosin staining based optical microscopic analysis. It counts as organism-based. The conditions noted are these: in vivo, 336 h. A digest of the protocol: as §2
In data set [7] the test system is Mus musculus. Description: Toxicity in Kunming mouse assessed as inflammatory infiltrates in spleen at 102 mg/kg, po administered once daily for 14 days by hematoxylin/eosin staining based optical microscopic analysis. The class given is organism-based. The conditions noted are these: in vivo, 336 h. Put shortly: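 Kunming mice, four per group, dosed orally once daily for 14 days with test article or physiological saline control, body weight recorded every other day. After sacrifice, heart, liver, spleen, lung and kidney were fixed at once in 10% buffered formalin, paraffin-embedded, sectioned, H&E stained and examined by optical microscopy for hydropic degeneration, inflammatory infiltrates and fibrosis.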

Data set [8] addresses T1, Organic cation/carnitine transporter 2. Description: Drug transport assessed as Vmax for OCTN2 transporter mediated drug uptake in human Caco2 cells after 10 mins by Eadie-Hofstee plot method. The conditions noted are these: caco-2, 10 min. The class given is ADME, cell-based.

Compound `C[N+](C)(C)CC(CC(=O)[O-])OC(=O)CCCCC(=O)Nc1ccn([C@@H]2O[C@H](CO)[C@@H](O)C2(F)F)c(=O)n1` (some centres undefined) showed a half-life at 5 µM in data set [1] of 4.4 h. Moreover, in [2], the Stability entry is “Stable”. Also, the Ratio in data set [3] lay in the range of 2 to 10. Besides, in the data set with OCTN2, the uptake ratio at 25 µM was 3 to 8. Also, the Activity entry with Mus musculus [4], with Mus musculus [5], in the data set with Mus musculus [6] and with Mus musculus [7] was “Non-Toxic” throughout. For the same compound, the Vmax in data set [8] was found to be 0.286 nmol/mg.
